Experimental data as given in ChEMBL document CHEMBL2385038, “Bioactive dibenzocyclooctadiene lignans from the stems of Schisandra neglecta” (J Nat Prod, 2013).

Experiments:
MCF7 = assay: Cytotoxicity against human MCF7 cells after 3 days by MTT assay; format: functional, cell-based; conditions: MCF7, 72 h
Procedure, shortened: (§1)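 MTT viability assay on NB4 (acute promyelocytic leukemia), A549 (lung adenocarcinoma), SHSY5Y (neuroblastoma), PC3 (prostate) and MCF7 (breast adenocarcinoma) cells, reported as IC50. Paclitaxel was the positive control. Performed in triplicate.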

PC-3 = assay: Cytotoxicity against human PC3 cells after 3 days by MTT assay; format: functional, cell-based; conditions: PC-3, 72 h; procedure, shortened: as §1
A549 = assay: Cytotoxicity against human A549 cells after 3 days by MTT assay; format: functional, cell-based; conditions: A549, 72 h; procedure, shortened: as §1
[1] = Cytotoxicity against human SH-SY5Y cells after 3 days by MTT assay; format: functional, cell-based; conditions: 72 h; procedure, shortened: as §1
[2] = Therapeutic index, ratio of CC50 for human C8166 cells to EC50 for HIV-1 3B; format: cell-based; conditions: read-out: Ratio CC50/EC50
NB-4 = assay: Cytotoxicity against human NB4 cells after 3 days by MTT assay; format: functional, cell-based; conditions: NB-4, 72 h; procedure, shortened: as §1
[3] = test system: Human immunodeficiency virus 1; assay: Antiviral activity against HIV-1 3B infected in human C8166 cells assessed as inhibition of virus-induced cytopathic effect after 3 days by Syncytia Assay; format: functional, organism-based; conditions: Human immunodeficiency virus 1, 3B, C8166, 72 h
Procedure, shortened: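 Inhibition of HIV-1-induced cytopathic effect in C8166 cells, expressed as EC50. Azidothymidine (AZT) served as the positive control. Performed in triplicate.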

[4] = Cytotoxicity against human C8166 cells after 3 days by MTT assay; format: cell-based
Procedure, shortened: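 Viability of uninfected C8166 cells was measured by MTT to give CC50, alongside the anti-HIV-1 assay. Performed in triplicate.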

SMILES	IC50 (MCF7) [µM]	IC50 (PC-3) [µM]	IC50 (A549) [µM]	IC50 [1] [µM]	selectivity ratio [2]	IC50 (NB-4) [µM]	EC50 [3] [µM]	CC50 at 72 h [4] [µM]
COc1c(O)cc2c(c1OC)-c1c(cc3c(c1OC)OCO3)[C@H](OC(=O)C(C)C)[C@H](C)[C@H](C)C2	> 10	> 10	> 10	> 10	18.1	> 10	8.2	149
COc1c(OC)c(C(=O)O)c2c(c1OC)-c1c(cc3c(c1OC)OCO3)[C@H](O)[C@H](C)[C@H](C)C2	7.4	> 10	6.8	> 10	40.3	> 10	2.2	86.7
COc1c(O)c(C(=O)O)c2c(c1OC)-c1c(cc3c(c1OC)OCO3)[C@H](O)[C@H](C)[C@H](C)C2	> 10	9.2	5.9	> 10	55.3	> 10	1.4	75.2
COc1c2c(cc(CC(C)=O)c1-c1c(CC(C)=O)cc3c(c1OC)OCO3)OCO2	> 10	> 10	> 6.5	8.2	14.1	7.3	3.9	54.5
COc1cc(CC(C)=O)c(-c2c(CC(C)=O)cc(OC)c(OC)c2O)c(O)c1OC	7.8	5.1	8.6	3.3	9.2	2.9	4.2	38.8
COc1cc2c(c(OC)c1OC)-c1c(cc(OC)c(OC)c1OC)[C@H](OCC(C)C)[C@@H](C)[C@@H](C)C2	> 10	> 10	> 10	> 10	> 33.7	> 10	5.9	> 200
COc1cc2c(c(OC)c1OC)-c1c(cc(O)c(OC)c1OC)[C@H](OCC(C)C)[C@@H](C)[C@@H](C)C2	> 10	> 10	> 10	> 10	> 58	> 10	3.5	> 200
COc1cc2c(c(OC)c1OC)-c1c(cc(O)c(OC)c1OC)C[C@H](C)[C@@](C)(O)C2					15.1		8.2	124
C/C=C(/C)C(=O)O[C@H]1c2cc(OC)c(OC)c(OC)c2-c2c(cc(OC)c(OC)c2OC)C[C@H](C)[C@]1(C)O	> 10	> 10	> 10	7.8	7.4	> 10	11.5	84.7
COc1cc2c(c(O)c1OC)-c1c(cc(OC)c(OC)c1OC)[C@H](OC(=O)c1ccccc1)[C@@H](C)[C@@](C)(O)[C@H]2OC(C)=O	9.7	> 10	> 10	> 10	17.8	7.4	8.3	147
COc1cc2c(c(OC)c1OC)-c1c3cc4c(c1OC[C@@H](C)[C@@](C)(O)C(=O)O[C@@H]2[C@@](C)(O)[C@@H](C)C3)OCO4					18.9		9.8	186
COc1cc2c(c(O)c1OC)-c1c(cc3c(c1OC)OCO3)C[C@H](C)[C@H](C)C2 (racemic)	> 10	> 10	> 10	> 10		> 10		
COc1cc2c(c(OC)c1OC)-c1c(cc3c(c1OC)OCO3)[C@H](OC(=O)C=C(C)C)[C@@](C)(O)[C@@H](C)C2 [GOMISIN F]	> 10	> 10	> 10	> 10	7.5	> 10	8.3	61.9
C/C=C(/C)C(=O)O[C@H]1c2cc(OC)c(OC)c(OC)c2-c2c(cc3c(c2OC)OCO3)[C@H](OC(C)=O)[C@H](C)[C@@H]1C [INTERIOTHERIN C]	> 10	> 10	> 10	> 10		> 10		
COc1cc2c(c(OC)c1OC)-c1c(cc3c(c1OC)OCO3)[C@H](O)[C@H](C)[C@H](C)C2 [ISOGOMISIN O]	> 10	> 10	> 10	> 10		> 10		
COc1c(O)cc2c(c1OC)-c1c(cc(O)c(OC)c1OC)[C@H](OCc1ccccc1)[C@@H](C)[C@@H](C)C2 [MARLIGNAN G]	> 10	9.5	8.6	> 10		> 10		
CC(=O)O[C@H]1C(=O)[C@@]2(C)[C@H]([C@H](OC(=O)c3ccccc3)[C@]3(O)C[C@H](OC(=O)[C@H](O)[C@@H](NC(=O)c4ccccc4)c4ccccc4)C(C)=C1C3(C)C)[C@]1(OC(C)=O)CO[C@@H]1C[C@@H]2O [PACLITAXEL]			0.02	0.2		0.03		
COc1cc2c(c(OC)c1OC)-c1c(cc3c(c1OC)OCO3)C[C@H](C)[C@H](C)[C@H]2OC(C)=O [RUBSCHISANTHERIN]	> 10	> 10	> 10	> 10	18.2	> 10	4.7	85.2
COc1cc(CO)c(-c2c(C[C@H](C)C(C)=O)cc3c(c2OC)OCO3)c(OC)c1OC [SCHISPHENONE]	> 10	8.9	> 10	> 10	12.3	> 10	12.7	156
Cc1cn([C@H]2C[C@H](N=[N+]=[N-])[C@@H](CO)O2)c(=O)[nH]c1=O [ZIDOVUDINE]							0.034	> 200
